Source: ChEMBL document CHEMBL1121409, “Mechanism of decomposition of N-hydroxyacetaminophen, a postulated toxic metabolite of acetaminophen” (J Med Chem, 1980)

How the values were obtained:
Assay type in all cases: ADME
[1] = The compound was tested for half life in presence of salicylate as additive (20 mM)
How it was run: (§1)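 N-hydroxyacetaminophen at 1.5 mM initial, incubated at 37 °C in 0.2 M sodium phosphate pH 7.6, with each additive (20 mM) present before adding substrate. Aliquots were quenched in cold acetic acid (final pH ~3), or mixed with 10% FeCl3 in 0.9 M HCl and read at 540 nm. Remaining substrate was tracked by HPLC peak height (system A) or by the ferric assay. First-order disappearance gave the half-life.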

[2] = The compound was tested for half life in presence of thiosulphate as additive (20 mM); how it was run: as §1
[3] = The compound was tested for half life in presence of N-acetyl cysteine as additive (20 mM); how it was run: as §1
[4] = The compound was tested for half life in presence of acetaminophen as additive (20 mM); how it was run: as §1
[5] = The compound was tested for half life in presence of ascorbic acid as additive (20 mM); how it was run: as §1
[6] = The compound was tested for half life in presence of aspirin as additive (20 mM); how it was run: as §1
[7] = The compound was tested for half life in presence of control; how it was run: as §1
[8] = The compound was tested for half life in presence of cystamine as additive (20 mM); how it was run: as §1
[9] = The compound was tested for half life in presence of cysteamine as additive (20 mM); how it was run: as §1
[10] = The compound was tested for half life in presence of cysteine as additive (20 mM); how it was run: as §1
[11] = The compound was tested for half life in presence of dithionite as additive (20 mM); how it was run: as §1
[12] = The compound was tested for half life in presence of ethanol as additive (20 mM); how it was run: as §1
[13] = The compound was tested for half life in presence of glycine as additive (20 mM); how it was run: as §1
[14] = The compound was tested for half life in presence of lysine as additive (20 mM); how it was run: as §1
[15] = The compound was tested for half life in presence of methionine as additive (20 mM); how it was run: as §1
[16] = The compound was tested for half life in presence of phenol as additive (20 mM); how it was run: as §1
[17] = The compound was tested for half life in presence of pyrogallol as additive (20 mM); how it was run: as §1
[18] = The compound was tested for half life in presence of p-Nitrosophenol as additive (20 mM); how it was run: as §1

- half-life [1]: 6.5 min
- half-life [2]: 31 min
- half-life [3]: 68 min
- half-life [4]: 33 min
- half-life [5]: 76 min
- half-life [6]: 6.4 min
- half-life [7]: 9.4 min
- half-life [8]: 43 min
- half-life [9]: 72 min
- half-life [10]: 78 min
- half-life [11]: 24 min
- half-life [12]: 6.7 min
- half-life [13]: 24 min
- half-life [14]: 23 min
- half-life [15]: 31 min
- half-life [16]: 14 min
- half-life [17]: 60 min
- half-life [18]: 17 min
Structure (SMILES): CC(=O)N(O)c1ccc(O)cc1
